Assay results: ChEMBL document CHEMBL3997777, “Pterosin Sesquiterpenoids from Pteris cretica as Hypolipidemic Agents via Activating Liver X Receptors” (J Nat Prod, 2016)
The source made the active and inactive calls. The calls are words filed in the database; no cut-off is given here.

How the values were obtained:
[1] = molecular target: T1, Oxysterols receptor LXR-beta (Rattus norvegicus) (UniProt Q62755); test: Activation of rat LXRbeta expressed in HEK293 cells co-expressing human RXRalpha at 10 uM after 20 hrs by luciferase reporter gene assay; format: cell-based
T1 sequence (whole entry): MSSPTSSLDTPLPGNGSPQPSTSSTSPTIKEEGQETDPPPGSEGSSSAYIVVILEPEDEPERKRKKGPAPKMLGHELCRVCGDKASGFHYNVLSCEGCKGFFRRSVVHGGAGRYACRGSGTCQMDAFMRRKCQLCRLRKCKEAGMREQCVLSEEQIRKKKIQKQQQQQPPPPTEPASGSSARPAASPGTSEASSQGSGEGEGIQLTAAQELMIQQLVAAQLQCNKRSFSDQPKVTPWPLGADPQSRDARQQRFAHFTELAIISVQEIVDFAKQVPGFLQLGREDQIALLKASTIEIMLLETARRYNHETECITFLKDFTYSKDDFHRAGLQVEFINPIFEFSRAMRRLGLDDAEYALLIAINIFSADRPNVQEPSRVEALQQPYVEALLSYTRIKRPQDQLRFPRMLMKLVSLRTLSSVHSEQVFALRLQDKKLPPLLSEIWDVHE
In short: (§1)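 HEK 293T cells seeded at 3 × 10^4/well and attached 12 h. Cotransfected by lipofection with hLXRα or rLXRβ receptor plasmid plus hRXRα, a DR-4 LXRE firefly luciferase reporter and a CMV renilla control. Compounds added 10 h later; 0.1% DMSO vehicle. Luminescence read 20 h after treatment, firefly normalized to renilla, fold over vehicle; mean ± SD, three independent experiments.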

[2] = organism: Mus musculus; test: Activation of LXR in mouse 3T3L1 preadipocytes assessed as decrease in triglyceride level up to 10 uM […] measured on day 6 by Oil Red O staining based assay; format: cell-based
In short: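 3T3-L1 adipocytes differentiated over 6 days (IBMX/dexamethasone/insulin/biotin for 3 days, then insulin only), compound in DMSO present throughout. Day 6 cells fixed in 4% formaldehyde for 1 h at room temperature, then stained with 0.35% Oil Red O stock diluted 3:2 in water for 30 min at 60 °C. Washed, then imaged at 4× magnification.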

[3] = Cytotoxicity against HEK293T cells assessed as cell viability at 10 uM after 24 hrs by MTT assay relative to control; format: cell-based, HEK-293T; conditions: human, read-out: Activity
In short: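 HEK 293T cells in DMEM/10% FBS at 37 °C, 5% CO2, exposed to compounds at 10 μM for 24 h in triplicate. MTT (2.5 mg/mL) added for 4 h, then DMSO. Absorbance read at 492 nm after 20 min shaking. Survival = (A sample − A blank)/(A control − A blank) × 100%.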

[4] = organism: Mus musculus; test: Activation of LXR in mouse 3T3L1 preadipocytes assessed as decrease in triglyceride level for 3 days measured on day 6; format: cell-based
In short: (§2)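 3T3-L1 cells grown in DMEM/10% FBS. Two days post-confluence (day 0), switched to differentiation medium (insulin 2 μg/mL, dexamethasone 100 ng/mL, IBMX 0.5 mM, biotin 10 ng/mL) for 3 days, then insulin-only medium for 3 more days. Compounds in DMSO (<0.1%) present throughout differentiation. Day 6 cells PBS-washed and lysed, TG measured by kit, expressed relative to vehicle; mean ± SD, three independent experiments.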

[5] = molecular target: T2, Oxysterols receptor LXR-alpha (Homo sapiens) (UniProt Q13133); test: Activation of human LXRalpha expressed in HEK293 cells co-expressing human RXRalpha at 10 uM after 20 hrs by luciferase reporter gene assay; format: cell-based; in short: as §1
T2 sequence (whole entry): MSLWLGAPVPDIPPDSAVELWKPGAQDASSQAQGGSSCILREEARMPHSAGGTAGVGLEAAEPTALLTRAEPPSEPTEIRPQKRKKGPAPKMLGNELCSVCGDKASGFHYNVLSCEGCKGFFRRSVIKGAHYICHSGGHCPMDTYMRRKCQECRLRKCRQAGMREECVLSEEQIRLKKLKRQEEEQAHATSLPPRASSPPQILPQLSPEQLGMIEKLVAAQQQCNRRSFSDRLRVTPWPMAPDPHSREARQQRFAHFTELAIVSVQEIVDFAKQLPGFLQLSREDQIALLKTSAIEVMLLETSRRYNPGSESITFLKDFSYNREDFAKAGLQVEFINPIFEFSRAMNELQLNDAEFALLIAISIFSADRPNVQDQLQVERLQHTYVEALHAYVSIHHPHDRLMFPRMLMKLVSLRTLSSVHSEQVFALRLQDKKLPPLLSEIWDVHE

[6] = organism: Mus musculus; test: Activation of LXR in mouse 3T3L1 preadipocytes assessed as decrease in triglyceride level at 1 to 10 uM for 3 days measured on day 6; format: cell-based; in short: as §2

| SMILES | viability at 24 h, 10 µM [3] [%] | further results |
| --- | --- | --- |
| Cc1c(CCO)c(CO)cc2c1C(=O)[C@H](C)[C@@H]2O | 100 | Activity [1]: Active; Activity [2]: Active; Activity [4]: Dose-dependent effect; Activity [5]: Active |
| Cc1cc2c(c(CO)c1CCO)C(=O)[C@@](C)(O)C2=O | 100 |  |
| CC1(C)C[C@@H](O[C@@H]2O[C@H](CO)[C@@H](O)[C@H](O)[C@H]2O)C[C@]2(C)[C@@H]1CC[C@@]13C[C@@H](CC[C@H]12)[C@](C)(O)C3 | 100 |  |
| Cc1c(CCO)c(CO)cc2c1C(=O)[C@@H](C)[C@@H]2O | 100 |  |
| Cc1cc2c(c(C)c1CCO)C(=O)C(C)(C)[C@@H]2O | 100 |  |
| Cc1cc2c(c(C)c1CCO[C@@H]1O[C@H](CO)[C@@H](O)[C@H](O)[C@H]1O)C(=O)C(C)(C)[C@H]2O | 100 |  |
| CC1(C)C[C@@H](O)C[C@]2(C)[C@@H]1CC[C@@]13C[C@@H](CC[C@@H]21)[C@@](O)(CO)[C@@H]3O | 100 |  |
| Cc1cc2c(c(C)c1CCO)C(=O)[C@](C)(O)[C@@H]2O | 100 |  |
| C=C1[C@@H]2CC[C@H]3[C@]4(C)C[C@H](O)CC(C)(C)[C@H]4[C@H](O)C[C@]3(C2)[C@H]1O | 100 |  |
| Cc1cc2c(c(CO)c1CCO)C(=O)[C@H](C)[C@@H]2O | 100 |  |
| C=C1[C@@H]2CC[C@H]3[C@]4(C)C[C@H](O)CC(C)(C)[C@H]4CC[C@]3(C2)[C@H]1O | 100 |  |
| Cc1cc2c(c(CO)c1CCO)C(=O)[C@@H](C)[C@@H]2O | 100 |  |
| COc1ccc2cc3[n+](cc2c1OC)CCc1cc2c(cc1-3)OCO2 |  | Activity [6]: Active |
| Cc1cc2c(c(C)c1CCO)C(=O)[C@H](C)[C@@H]2O | 100 |  |
| Cc1cc2c(c(C)c1CCO)C(=O)[C@@H](C)[C@@H]2O | 100 | Activity [2]: Active; Activity [4]: Dose-dependent effect |
| Cc1cc2c(c(CO)c1CCO)C(=O)[C@](C)(CO)[C@@H]2O | 100 |  |
| Cc1cc2c(c(C)c1CCO[C@@H]1O[C@H](CO)[C@@H](O)[C@H](O)[C@H]1O)C(=O)[C@@H](C)[C@@H]2O | 100 |  |
| Cc1cc2c(c(C)c1CCO)C(=O)[C@](C)(CO)[C@@H]2O | 100 |  |
| C=C1[C@@H]2CC[C@H]3[C@]4(C)C[C@H](O[C@@H]5O[C@H](CO)[C@@H](O)[C@H](O)[C@H]5O)CC(C)(C)[C@H]4CC[C@]3(C2)[C@H]1O | 100 |  |
| CC1(C)C[C@@H](O)C[C@]2(C)[C@@H]1[C@H](O)C[C@@]13C[C@@](O)(CC[C@H]12)[C@](C)(O)C3 | 100 | Activity [2]: Active; Activity [4]: Dose-dependent effect |
| CC1(C)C[C@@H](O)C[C@]2(C)[C@@H]1[C@H](O)C[C@@]13C[C@@H](CC[C@H]12)[C@](C)(O)C3 | 100 | Activity [2]: Active; Activity [4]: Dose-dependent effect |
| Cc1cc2c(c(C)c1CCO)C(=O)[C@@](C)(O)[C@@H]2O | 100 |  |
| O=C(O)Cc1cccc(OCCCN(Cc2cccc(C(F)(F)F)c2Cl)CC(c2ccccc2)c2ccccc2)c1 |  | Activity [1]: Active; Activity [5]: Active |
| Cc1cc2c(c(C)c1CCO[C@@H]1O[C@H](CO)[C@@H](O)[C@H](O)[C@H]1O)C(=O)[C@H](C)[C@@H]2O | 100 |  |
